NPY2 pot ag: NPY-Y2 potentiators or agonists, primary screen, cell-based; Neuropeptide Y receptor type 2 (Homo sapiens), P49146; cells expressing NPY-Y2, potentiator/agonist read-out; activation, % at 3.6 µM; 220,000 compounds, 0.45% hits; in the data active = activation above about 27%;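 note: cells stimulated with NPY near EC25 plus isoproterenol at EC100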
Target sequence (P49146 whole entry, looked up): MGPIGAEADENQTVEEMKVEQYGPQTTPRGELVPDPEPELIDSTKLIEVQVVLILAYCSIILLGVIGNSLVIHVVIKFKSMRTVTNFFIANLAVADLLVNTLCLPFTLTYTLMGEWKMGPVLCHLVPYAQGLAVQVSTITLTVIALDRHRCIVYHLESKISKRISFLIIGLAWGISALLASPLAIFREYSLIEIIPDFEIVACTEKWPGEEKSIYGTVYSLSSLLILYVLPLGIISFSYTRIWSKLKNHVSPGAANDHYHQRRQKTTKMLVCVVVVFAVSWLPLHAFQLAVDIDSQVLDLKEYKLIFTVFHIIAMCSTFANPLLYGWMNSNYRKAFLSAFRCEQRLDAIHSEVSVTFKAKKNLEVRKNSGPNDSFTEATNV
NPY1 pot ag: NPY-Y1 receptor potentiators or agonists, primary screen, cell-based; Neuropeptide Y receptor type 1 (Homo sapiens), P25929; NPY-Y1 expressing cells, potentiator/agonist activation; activation, % at 3.6 µM; 220,000 compounds, 0.37% hits; AID 1304, 2008; in the data active = activation above about 33%, passing the limit was not always enough;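 note: cells stimulated with NPY at EC10 then isoproterenol at EC100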
NPY-Y2 antag: NPY-Y2 receptor antagonists, primary screen, cell-based; inhibition, % at 2.7 µM; NPY-Y2 expressing cells, antagonist mode; Neuropeptide Y receptor type 2 (Homo sapiens), P49146; 140,000 compounds, 0.99% hits; in the data active = inhibition above about 17%
NPY Y1 blocker: NPY-Y1 receptor antagonists, primary screen, cell-based. Neuropeptide Y receptor type 1 (Homo sapiens), P25929. HEK293-CNG Y1 cells, membrane potential fluorescence; NPY at EC95, then isoproterenol. inhibition, % at 3.6 µM. 200,000 compounds, 1% hits;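 active = inhibition above the campaign mean inhibition of all tested compounds plus 3 SD, cut at about 20% in these data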
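material = HEK293 cells with Y1 receptor plus CNG channel | also added = NPY 25 nM then isoproterenol 1 µM plus Ro 20-1724 25 µM | schedule = dye 3 h, compound 60 min room temperature, stimulation 45 min | measured by = membrane potential fluorescence | benchmarks = high control isoproterenol alone, low control NPY with isoproterenol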
NPY-Y2 confirm: NPY-Y2 potentiators or agonists, confirmation, cell-based; activation, % at 3.6 µM; cell-based NPY-Y2 potentiator/agonist assay; shares compounds with NPY2 pot ag; 450 compounds, 20% hits; in the data active = activation above about 33%
NPY-Y1 potentiator: NPY-Y1 potentiators or agonists, counter-screen for NPY-Y2 potentiator project, cell-based, fluorescence; activation, % at 3.6 µM; 450 compounds, 20% hits; Y1 HEK293-CNG cells, membrane potential fluorescence; shares compounds with NPY2 pot ag; in the data active = activation above about 45%;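 note: cells stimulated with submaximal NPY then isoproterenol with phosphodiesterase inhibitor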
NPY-Y1 agonist 2: NPY-Y1 direct agonists, selectivity assay for NPY-Y2 potentiator project, cell-based, fluorescence. shares compounds with NPY2 pot ag. HEK293 Y1-CNGC, membrane potential fluorescence, agonism. activation, % at 3.6 µM. 450 compounds, 37% hits;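 active = activation above the mean of DMSO-only control wells plus 3 SD, cut at about 18% in these data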;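 note: cells stimulated with 1 µM isoproterenol plus the PDE inhibitor Ro 20-1724; Y1 agonists lower the membrane potential dye signal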
CNGC inh: CNGC cAMP sensor activity inhibitors, counter-screen for NPY-Y2 potentiator project, cell-based, HEK293-CNG parental, membrane potential fluorescence | 450 compounds, 32% hits | inhibition, % at 3.6 µM | shares compounds with NPY2 pot ag | isoproterenol cAMP;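 active = inhibition above the control-well mean plus 3 SD of those wells, cut at about 22% in these data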
Y2 agonist ctr: NPY-Y2 direct agonists, counter-screen for NPY-Y2 potentiator project, cell-based, fluorescence | 450 compounds, 56% hits | AID 1710, 2009 | activation, % at 3.6 µM | HEK293 Y2/CNGC cells, membrane potential fluorescence, agonist mode | shares compounds with NPY2 pot ag;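 active = activation above the mean of solvent-only control wells plus 3 SD, cut at about 10% in these data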;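 note: cells stimulated by isoproterenol with no NPY added so direct agonism is tested; agonism lowers probe fluorescence through less cAMP and CNG channel opening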
Hits are given with their value; n = inactive; x = not tested or not shown. A selection: hits, their analogues and other compounds. The true share with any hit is near 1.9%.

SMILES | NPY2 pot ag | NPY1 pot ag | NPY-Y2 antag | NPY Y1 blocker | NPY-Y2 confirm | NPY-Y1 potentiator | NPY-Y1 agonist 2 | CNGC inh | Y2 agonist ctr
CC1CCCC(NC(=O)CCC(=O)c2ccc(F)cc2)C1C (stereo not given) | n | n | x | x | x | x | x | x | x
O=C(CNCCC1=CCCCC1)Nc1ccc(N2CCCCCC2)cc1 | 45 | n | n | n | 39 | 45 | 37 | 38 | 46
O=C(COc1ccc(Cl)cc1)Nc1ncc([N+](=O)[O-])s1 | 40 | n | x | n | n | n | n | n | 10
COc1nc(/C=C/N(C)C)c([N+](=O)[O-])c(OC)n1 | 102 | n | x | x | n | n | n | n | n
N=C(N)c1ccc(/C=C/c2ccc(C(=N)N)cc2O)cc1 | n | n | x | x | x | x | x | x | x
CCOc1cc(C(=S)N2CCOCC2)ccc1OS(=O)(=O)c1ccc(NC(C)=O)cc1 | 33 | n | n | n | n | n | n | n | n
CCC1(C)Cc2ccccc2C(=S)N1 (stereo not given) | n | n | x | n | x | x | x | x | x
CN(C)C(=O)CSc1nc(-c2ccccc2)nc2c1CCCC2 | n | n | n | n | x | x | x | x | x
Cc1sc2nc(SCc3ccc(C(=O)O)cc3)n(Cc3ccco3)c(=O)c2c1C | 56 | n | x | x | n | n | 32 | n | 22
COc1cc(/C=N/Nc2nc3ccccc3s2)cc([N+](=O)[O-])c1O | n | n | x | x | x | x | x | x | x
O=C(Nc1ccc(S(=O)(=O)Nc2ccc(Cl)cc2)cc1)C1CCCO1 (stereo not given) | n | n | n | n | x | x | x | x | x
NN1C(=O)NC(c2ccccc2)(c2ccccc2)C1=O | n | n | x | n | x | x | x | x | x
COc1ccc(-n2c(C)cc(C(=O)COC(=O)Cn3cnc4ccccc43)c2C)cc1 | 38 | n | n | n | n | n | n | n | n
COC(=O)C1CSC(C(=O)OC)N1C(=O)CN1CCN(c2ccccc2)CC1 (stereo not given) | n | n | x | n | x | x | x | x | x
Cc1ccc(C2=NN=C(NC(=O)CSc3nncn3C)SC2)cc1 | n | n | x | n | x | x | x | x | x
COc1cccc(N2CCN(c3ncnc4c3[nH]c3ccc(F)cc34)CC2C)c1 (stereo not given) | 39 | n | n | 57 | n | n | n | n | n
N#Cc1cc(S(=O)(=O)c2ccc(Cl)cc2)c(N)[nH]c1=O | 54 | n | x | n | n | n | n | n | n
COc1ccc(Cn2c(O)c(C=Nc3ccccc3C(=O)O)c3ccccc3c2=O)cc1 | 54 | n | x | x | n | n | 28 | n | 27
COc1ccc(/C=N/NC(=O)CCSc2nc3ccccc3s2)cc1 | n | n | n | n | x | x | x | x | x
COCCNC(=O)CSc1nc2nn(-c3ccccc3)c(=O)c-2c2n1CCCCC2 | n | n | x | n | x | x | x | x | x
Cc1cc(C)n(-c2ccc(C(=O)Nc3ccc(S(=O)(=O)NCc4ccco4)cc3)cc2)n1 | 38 | n | n | n | n | n | n | n | n
CCOC(=O)c1c(NC(=O)C2C3CCC(O3)C2C(=O)O)sc(C)c1-c1ccc(F)cc1 (stereo not given) | n | n | n | n | x | x | x | x | x
O=[N+]([O-])c1cc(Cl)cc(/C=N/Nc2nc3ccccc3s2)c1O | 28 | n | x | n | 60 | 68 | 69 | 63 | 66
COC(=O)c1sc(-c2ccc(Cl)cc2)cc1NC(=O)c1ccccc1C(=O)O | n | n | x | x | x | x | x | x | x
COc1ccccc1NS(=O)(=O)c1cccc(-n2c(O)c(C=Nc3ccccc3C(=O)O)c3ccccc3c2=O)c1 | 45 | n | x | x | n | n | 34 | n | 30
SMILES | NPY2 pot ag | NPY1 pot ag | NPY-Y2 antag | NPY Y1 blocker | NPY-Y2 confirm | NPY-Y1 potentiator | NPY-Y1 agonist 2 | CNGC inh | Y2 agonist ctr
Cc1cccc(C)c1Nc1c(-c2ccc(N3CCOCC3)cc2)nc2ncccn12 | 43 | n | n | n | 91 | 111 | 96 | 83 | 97
CC(C)CCN1CCN(Cc2cccc(C(F)(F)F)c2)CC1CCO (stereo not given) | n | n | x | n | x | x | x | x | x
CCN(CC)CCCN(C(=O)c1ccco1)c1nc(-c2ccc(C)cc2)cs1 | 25 | n | x | n | 64 | 65 | 45 | 58 | 62
CC(=O)NC(CSC(CC(=O)c1ccco1)c1ccc(C)cc1)C(=O)O (stereo not given) | n | n | x | n | x | x | x | x | x
O=C(CS(=O)(=O)c1ccccc1)N1CCc2ccccc21 | 34 | n | x | n | n | n | n | n | n
Cc1ccc(NC(=O)Cn2nc(-c3ccccc3Cl)ccc2=O)c(Br)c1 | n | n | x | n | x | x | x | x | x
CCOC(=O)c1c(C)sc2c1N(C(=O)CCl)c1cc(Cl)ccc1S2 | 38 | n | n | n | n | n | 34 | n | n

High-throughput results deposited in PubChem by The Scripps Research Institute Molecular Screening Center.
